The source made the active and inactive calls. No cut-off for these calls is given here.
Tests used:
[1] = system: A549; experiment: Antiproliferative activity against human A549 cells assessed as reduction in cell viability measured after 48 hrs by colorimetric based MTT assay; type: functional; conditions: A549, 48 h
[2] = system: MCF7; experiment: Antiproliferative activity against human MCF7 cells assessed as reduction in cell viability measured after 48 hrs by colorimetric based MTT assay; type: functional; conditions: MCF7, 48 h
[3] = Antiproliferative activity against human HaCaT cells assessed as reduction in cell viability measured after 48 hrs by colorimetric based MTT assay
[4] = system: Jurkat; experiment: Antiproliferative activity against human Jurkat cells assessed as reduction in cell viability measured after 48 hrs by colorimetric based MTT assay; type: functional
In short: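 Jurkat leukemia cells kept in RPMI with 10% FBS, 2 mM L-glutamine and penicillin/streptomycin at 37 °C, 5% CO2. Plated at 3.5 × 10^3 cells/well and left 24 h, then given fresh medium alone or with serial dilutions (40, 20, 10, 5 μM) for 48 h. Staurosporine 0.2 μM served as positive control. MTT added for 3 h, formazan dissolved in DMF/SDS solution at pH 4.5, OD read at 620 nm. Viability calculated as % of DMSO control. IC50 taken as the concentration giving 50% growth inhibition versus control.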

[5] = system: A-375; experiment: Antiproliferative activity against human A-375 cells assessed as reduction in cell viability measured after 48 hrs by colorimetric based MTT assay; type: functional; conditions: A-375, 48 h
[6] = system: HaCaT; experiment: Induction of cell cycle arrest in human HaCaT cells assessed as accumulation at G2 phase at 40 uM measured after 24 hrs by PI staining based flow cytometry analysis; type: functional
In short: (§1)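 HaCaT or Jurkat cells plated at 3 × 10^4 cells/well, left 24 h, then treated with 40, 20, 10 or 5 μM for 24 h. Staurosporine 0.2 μM served as positive control. DNA stained with PI and 10 000 events per sample acquired by flow cytometry. Percentages of cells in G0/G1, S and G2/M were derived from the DNA profiles. Three independent experiments in triplicate, mean ± SEM, Mann–Whitney U test.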

[7] = system: HaCaT; experiment: Induction of apoptosis in human HaCaT cells assessed as increase accumulation of hypodiploid nuclei cells measured after 24 hrs by PI staining based flow cytometry analysis; type: functional, cell-based; conditions: dose 5-40 µM, DDE = dose-dependent effect
In short: (§2)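 A549, Jurkat or HaCaT cells plated at 3 × 10^4 cells/well, left 24 h, then exposed to 40, 20, 10 or 5 μM for 24 h. Staurosporine 0.2 μM served as positive control. Cells washed in PBS and stained 30 min at 4 °C in the dark with PI in 0.1% Triton X-100/0.1% sodium citrate. Analysed by flow cytometry with debris excluded by forward scatter and DNA on a log scale. Read-out is % hypodiploid nuclei. Three independent experiments in triplicate, mean ± SEM, Mann–Whitney U test.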

[8] = system: A549; experiment: Induction of apoptosis in human A549 cells assessed as increase accumulation of hypodiploid nuclei cells at 5 to 40 uM measured after 24 hrs by PI staining based flow cytometry analysis; type: functional, cell-based; conditions: dose 5-40 µM; in short: as §2
[9] = system: Jurkat; experiment: Induction of apoptosis in human Jurkat cells assessed as increase accumulation of hypodiploid nuclei cells measured after 24 hrs by PI staining based flow cytometry analysis; type: functional, cell-based; conditions: dose 5-40 µM, DDE = dose-dependent effect; in short: as §2
[10] = system: Jurkat; experiment: Induction of cell cycle arrest in human Jurkat cells assessed as accumulation at S phase measured after 24 hrs by PI staining based flow cytometry analysis; type: functional; conditions: dose 5-40 µM, DDE = dose-dependent effect; in short: as §1
[11] = system: A549; experiment: Induction of apoptosis in human A549 cells assessed as increase accumulation of hypodiploid nuclei cells measured after 24 hrs by PI staining based flow cytometry analysis; type: functional, cell-based; conditions: dose 5-40 µM, DDE = dose-dependent effect; in short: as §2
[12] = system: HaCaT; experiment: Induction of apoptosis in human HaCaT cells assessed as increase accumulation of hypodiploid nuclei cells at 5 to 40 uM measured after 24 hrs by PI staining based flow cytometry analysis; type: functional, cell-based; conditions: dose 5-40 µM; in short: as §2

| Structure (SMILES) | IC50 [1] [µM] | IC50 [2] [µM] | IC50 at 48 h [3] [µM] | IC50 [4] [µM] | IC50 [5] [µM] | Activity [6] | Activity [7] | Activity [8] | Activity [9] | Activity [10] | Activity [11] | Activity [12] |
| --- | --- | --- | --- | --- | --- | --- | --- | --- | --- | --- | --- | --- |
| C=C1C(=O)O[C@H]2[C@H]1C[C@H](OC(C)=O)[C@](C)(O)[C@@]1(O)[C@@H](O)[C@H]3O[C@@]3(C)[C@H]21 (relative stereo) | > 10 | > 10 | > 10 | > 10 | > 10 | – | – | – | – | – | – | – |
| C=C1C(=O)O[C@@H]2C1C[C@@H](OC(C)=O)[C@](C)(O)[C@@]13C=C[C@@](C)(OO1)C23 (stereo not given in full) | 4.1 | > 10 | 1.7 | 4.7 | > 10 | – | – | – | – | – | – | – |
| C=C1C(=O)O[C@@H]2[C@H]1C[C@@H](OC(C)=O)[C@@](C)(O)[C@]13O[C@H]1[C@@H](Cl)[C@](C)(O)[C@H]23 | > 10 | > 10 | 3.5 | > 10 | > 10 | – | – | – | – | – | – | – |
| CN[C@@H]1C[C@H]2O[C@@](C)([C@@H]1OC)n1c3ccccc3c3c4c(c5c6ccccc6n2c5c31)C(=O)NC4 [STAUROSPORINE] | – | – | – | 3.2 | – | – | – | – | – | – | – | – |
| C[C@H]1CC[C@]23O[C@]12C[C@H](C(C)(C)O)CC[C@@]3(C)O (relative stereo) | > 10 | > 10 | > 10 | > 10 | > 10 | – | – | – | – | – | – | – |
| CC(C)(O)/C=C/[C@H]1OC(=O)C[C@]1(C)O (relative stereo) | > 10 | > 10 | > 10 | > 10 | > 10 | – | – | – | – | – | – | – |
| C=C1[C@@H]2[C@@H](OC(C)=O)/C(=C(\CO)C(=O)O)CC[C@@]2(C)[C@H](O)C[C@@H]1O | > 10 | > 10 | > 10 | > 10 | > 10 | – | – | – | – | – | – | – |
| C=C1C(=O)O[C@@H]2C1C[C@@H](OC(C)=O)[C@@](C)(O)[C@@]13O[C@@H]1[C@@H]1O[C@]1(C)[C@H]23 (stereo not given in full) | > 10 | 9.6 | 1.6 | 5 | 3.7 | Active | Dde | Active | Dde | Dde | Dde | Active |
| C=C(C)[C@@H](O)CC[C@@H](C)C1C[C@H](O)C(C)=C[C@@H]1O (relative stereo) | > 10 | > 10 | > 10 | > 10 | > 10 | – | – | – | – | – | – | – |
| CC(=O)O[C@@H]1CC(C)=C2C(=O)C=C(C)[C@@H]2[C@@H](O)[C@H]1C(C)C(=O)O (relative stereo) | > 10 | > 10 | > 10 | > 10 | > 10 | – | – | – | – | – | – | – |
| C=C1[C@@H]2[C@H]3OC(=O)C(COC(C)=O)=C3CC[C@@]2(C)[C@H](O)C[C@@H]1O | > 10 | > 10 | > 10 | > 10 | > 10 | – | – | – | – | – | – | – |
| C=C1C(=O)O[C@H]([C@H]2C(=O)C=C[C@]2(C)O)[C@@H]1CCC(C)=O | > 10 | > 10 | > 10 | > 10 | > 10 | – | – | – | – | – | – | – |
| C=C1C(=O)O[C@H](C2=C(C)[C@@H](O)CC2=O)[C@@H]1CCC(C)=O | 8.9 | > 10 | 2.9 | 7.7 | > 10 | Active | Dde | Active | Dde | Dde | Dde | Active |

— ChEMBL document CHEMBL5143598, “Cytotoxic Sesquiterpenoids from Ammoides atlantica Aerial Parts” (J Nat Prod, 2022)
